ChEMBL document CHEMBL1165965, “Synthesis and structure-activity relationships of 1,2,3,4-tetrahydropyrido[2,3-b]pyrazines as potent and selective inhibitors of the anaplastic lymphoma kinase” (Bioorg Med Chem, 2010)

Key:
[1] = target: Tyrosine-protein kinase JAK1 (Homo sapiens) (UniProt P23458); test: Inhibition of JAK1 JH2 pseudokinase domain at 1 uM
How it was run: (§1)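 Single-concentration screen on the Ambit KINOMEscan platform, run against a panel of 250–400 kinases. Per-kinase inhibition was also summarized as S(90), the fraction of kinases inhibited by more than 90%.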

[2] = target: Tyrosine-protein kinase JAK2 (Homo sapiens) (UniProt O60674); test: Inhibition of JAK2 JH1 catalytic domain at 1 uM; how it was run: as §1
[3] = target: T1, Serine/threonine-protein kinase STK11 (Homo sapiens) (UniProt Q15831); test: Inhibition of LKB1 at 1 uM; how it was run: as §1
T1 sequence (whole entry): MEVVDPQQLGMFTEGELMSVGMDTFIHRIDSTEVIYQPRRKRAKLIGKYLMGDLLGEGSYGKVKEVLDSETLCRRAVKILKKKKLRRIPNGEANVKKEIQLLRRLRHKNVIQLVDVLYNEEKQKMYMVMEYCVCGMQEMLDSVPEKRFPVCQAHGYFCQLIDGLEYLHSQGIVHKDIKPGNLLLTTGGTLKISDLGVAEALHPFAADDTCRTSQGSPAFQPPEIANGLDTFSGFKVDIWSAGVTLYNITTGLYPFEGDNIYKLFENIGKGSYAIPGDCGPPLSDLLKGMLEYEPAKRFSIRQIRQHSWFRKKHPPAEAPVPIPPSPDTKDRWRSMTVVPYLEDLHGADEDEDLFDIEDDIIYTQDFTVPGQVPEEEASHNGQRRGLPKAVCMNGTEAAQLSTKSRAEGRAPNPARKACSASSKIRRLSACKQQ

[4] = target: Serine/threonine-protein kinase MARK1 (Homo sapiens) (UniProt Q9P0L2); test: Inhibition of MARK1 at 1 uM
How it was run: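 Kinase-panel screen using KINOMEscan technology, with 250–400 kinases per panel. Each compound was tested at a single concentration, and inhibition of each kinase was recorded. Selectivity was summarised as S(90), the fraction of kinases inhibited by more than 90%.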

[5] = target: Phosphatidylinositol 4-kinase beta (Homo sapiens) (UniProt Q9UBF8); test: Inhibition of PIK4CB at 1 uM
[6] = target: Phosphatidylinositol 4-phosphate 5-kinase type-1 alpha (Homo sapiens) (UniProt Q99755); test: Inhibition of PIP5K1A at 1 uM
Chain of Phosphatidylinositol 4-phosphate 5-kinase type-1 alpha (Homo sapiens) (Q99755 whole entry): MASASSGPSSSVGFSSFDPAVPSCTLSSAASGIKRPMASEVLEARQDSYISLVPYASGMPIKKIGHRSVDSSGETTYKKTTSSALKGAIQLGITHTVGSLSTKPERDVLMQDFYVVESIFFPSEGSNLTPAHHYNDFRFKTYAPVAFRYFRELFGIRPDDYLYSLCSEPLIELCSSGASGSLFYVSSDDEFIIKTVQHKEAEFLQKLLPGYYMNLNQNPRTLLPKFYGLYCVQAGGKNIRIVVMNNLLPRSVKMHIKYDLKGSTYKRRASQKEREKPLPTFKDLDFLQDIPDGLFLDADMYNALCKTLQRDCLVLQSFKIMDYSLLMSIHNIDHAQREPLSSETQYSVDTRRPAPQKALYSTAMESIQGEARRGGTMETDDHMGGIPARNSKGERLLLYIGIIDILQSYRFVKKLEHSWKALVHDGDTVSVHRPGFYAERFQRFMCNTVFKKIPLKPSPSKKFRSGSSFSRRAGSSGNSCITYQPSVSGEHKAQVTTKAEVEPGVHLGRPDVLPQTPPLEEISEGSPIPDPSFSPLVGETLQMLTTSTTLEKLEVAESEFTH

[7] = target: Serine/threonine-protein kinase PLK1 (Homo sapiens) (UniProt P53350); test: Inhibition of PLK1 at 1 uM
[8] = target: Serine/threonine-protein kinase PLK3 (Homo sapiens) (UniProt Q9H4B4); test: Inhibition of PLK3 at 1 uM
Chain of Serine/threonine-protein kinase PLK3 (Homo sapiens) (Q9H4B4 whole entry, looked up): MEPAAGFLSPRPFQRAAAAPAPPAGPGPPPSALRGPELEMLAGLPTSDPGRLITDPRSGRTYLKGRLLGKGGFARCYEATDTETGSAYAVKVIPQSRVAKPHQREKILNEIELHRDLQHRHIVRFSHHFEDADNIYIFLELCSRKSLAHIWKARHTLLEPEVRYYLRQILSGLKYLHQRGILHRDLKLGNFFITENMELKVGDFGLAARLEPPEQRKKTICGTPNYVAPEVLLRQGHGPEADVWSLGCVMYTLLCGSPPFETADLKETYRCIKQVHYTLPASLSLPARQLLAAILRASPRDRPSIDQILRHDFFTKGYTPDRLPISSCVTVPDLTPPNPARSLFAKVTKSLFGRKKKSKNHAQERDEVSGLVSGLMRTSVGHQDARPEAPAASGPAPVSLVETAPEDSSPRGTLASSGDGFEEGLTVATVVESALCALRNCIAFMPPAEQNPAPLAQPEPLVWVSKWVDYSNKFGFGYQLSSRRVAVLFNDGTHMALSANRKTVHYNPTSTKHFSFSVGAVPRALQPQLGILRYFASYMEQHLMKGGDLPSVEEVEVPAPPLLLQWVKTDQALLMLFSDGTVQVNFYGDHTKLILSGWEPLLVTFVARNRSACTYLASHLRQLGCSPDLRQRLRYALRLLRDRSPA

[9] = target: Protein kinase C delta type (Homo sapiens) (UniProt Q05655); test: Inhibition of PRKCD at 1 uM
Chain of Protein kinase C delta type (Homo sapiens) (Q05655 whole entry, looked up): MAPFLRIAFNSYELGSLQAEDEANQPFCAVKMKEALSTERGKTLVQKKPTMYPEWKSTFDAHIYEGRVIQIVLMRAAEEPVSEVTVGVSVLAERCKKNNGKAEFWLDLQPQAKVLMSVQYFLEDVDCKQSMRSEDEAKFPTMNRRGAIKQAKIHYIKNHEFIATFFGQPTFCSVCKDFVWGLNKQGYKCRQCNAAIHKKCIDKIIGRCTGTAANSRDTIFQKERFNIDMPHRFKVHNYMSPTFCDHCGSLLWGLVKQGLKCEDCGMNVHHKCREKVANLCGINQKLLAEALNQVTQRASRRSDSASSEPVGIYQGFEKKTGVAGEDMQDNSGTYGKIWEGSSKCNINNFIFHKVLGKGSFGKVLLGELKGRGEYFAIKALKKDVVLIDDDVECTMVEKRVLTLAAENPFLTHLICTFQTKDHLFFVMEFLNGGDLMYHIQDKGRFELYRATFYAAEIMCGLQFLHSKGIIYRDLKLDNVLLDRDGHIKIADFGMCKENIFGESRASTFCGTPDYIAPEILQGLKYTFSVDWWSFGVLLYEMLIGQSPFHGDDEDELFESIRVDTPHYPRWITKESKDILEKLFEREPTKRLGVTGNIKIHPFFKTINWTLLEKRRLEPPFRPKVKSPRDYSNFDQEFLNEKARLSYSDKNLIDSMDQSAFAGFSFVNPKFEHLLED

[10] = target: Serine/threonine-protein kinase RIO2 (Homo sapiens) (UniProt Q9BVS4); test: Inhibition of RIOK2 at 1 uM
Chain of Serine/threonine-protein kinase RIO2 (Homo sapiens) (Q9BVS4 whole entry, looked up): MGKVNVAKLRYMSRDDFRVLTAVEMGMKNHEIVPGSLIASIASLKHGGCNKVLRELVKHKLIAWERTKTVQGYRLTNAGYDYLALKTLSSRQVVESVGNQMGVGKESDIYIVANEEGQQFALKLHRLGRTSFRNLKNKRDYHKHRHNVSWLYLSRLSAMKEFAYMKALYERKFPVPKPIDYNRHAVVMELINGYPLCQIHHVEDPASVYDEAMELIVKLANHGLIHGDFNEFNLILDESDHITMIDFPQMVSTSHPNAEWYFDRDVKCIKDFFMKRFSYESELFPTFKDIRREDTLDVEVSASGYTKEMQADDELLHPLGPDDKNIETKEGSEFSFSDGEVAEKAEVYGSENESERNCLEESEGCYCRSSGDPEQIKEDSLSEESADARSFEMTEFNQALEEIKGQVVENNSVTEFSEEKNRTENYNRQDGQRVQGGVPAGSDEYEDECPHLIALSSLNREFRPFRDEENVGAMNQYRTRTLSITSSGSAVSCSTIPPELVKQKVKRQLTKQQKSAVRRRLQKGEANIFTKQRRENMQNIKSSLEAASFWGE

[11] = target: BDNF/NT-3 growth factors receptor (Homo sapiens) (UniProt Q16620); test: Inhibition of TRKB at 1 uM; how it was run: as §1
Chain of BDNF/NT-3 growth factors receptor (Homo sapiens) (Q16620 32-822 limits assumed): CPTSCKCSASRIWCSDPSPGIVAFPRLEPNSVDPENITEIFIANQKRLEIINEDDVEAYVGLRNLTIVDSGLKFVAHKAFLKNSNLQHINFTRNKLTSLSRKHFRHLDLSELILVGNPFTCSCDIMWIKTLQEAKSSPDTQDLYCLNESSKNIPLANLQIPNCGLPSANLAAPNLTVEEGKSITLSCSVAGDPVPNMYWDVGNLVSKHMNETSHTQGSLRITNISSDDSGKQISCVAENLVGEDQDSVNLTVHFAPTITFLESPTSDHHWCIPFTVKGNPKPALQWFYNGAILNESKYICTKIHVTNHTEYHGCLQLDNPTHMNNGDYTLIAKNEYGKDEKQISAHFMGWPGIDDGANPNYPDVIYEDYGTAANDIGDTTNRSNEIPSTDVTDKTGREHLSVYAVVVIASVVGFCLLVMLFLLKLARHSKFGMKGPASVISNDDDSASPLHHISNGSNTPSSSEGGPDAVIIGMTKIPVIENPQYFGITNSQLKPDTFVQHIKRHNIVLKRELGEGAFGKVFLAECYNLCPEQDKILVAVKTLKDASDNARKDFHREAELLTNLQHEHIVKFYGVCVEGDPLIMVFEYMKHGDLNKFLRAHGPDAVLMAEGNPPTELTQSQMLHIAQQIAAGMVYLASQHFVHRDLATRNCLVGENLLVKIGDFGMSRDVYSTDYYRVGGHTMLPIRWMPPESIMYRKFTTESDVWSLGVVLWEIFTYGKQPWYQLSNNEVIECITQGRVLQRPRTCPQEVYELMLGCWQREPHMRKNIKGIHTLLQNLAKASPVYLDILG

[12] = target: T2, Tyrosine-protein kinase TXK (Homo sapiens) (UniProt P42681); test: Inhibition of TXK at 1 uM
T2 sequence (whole entry): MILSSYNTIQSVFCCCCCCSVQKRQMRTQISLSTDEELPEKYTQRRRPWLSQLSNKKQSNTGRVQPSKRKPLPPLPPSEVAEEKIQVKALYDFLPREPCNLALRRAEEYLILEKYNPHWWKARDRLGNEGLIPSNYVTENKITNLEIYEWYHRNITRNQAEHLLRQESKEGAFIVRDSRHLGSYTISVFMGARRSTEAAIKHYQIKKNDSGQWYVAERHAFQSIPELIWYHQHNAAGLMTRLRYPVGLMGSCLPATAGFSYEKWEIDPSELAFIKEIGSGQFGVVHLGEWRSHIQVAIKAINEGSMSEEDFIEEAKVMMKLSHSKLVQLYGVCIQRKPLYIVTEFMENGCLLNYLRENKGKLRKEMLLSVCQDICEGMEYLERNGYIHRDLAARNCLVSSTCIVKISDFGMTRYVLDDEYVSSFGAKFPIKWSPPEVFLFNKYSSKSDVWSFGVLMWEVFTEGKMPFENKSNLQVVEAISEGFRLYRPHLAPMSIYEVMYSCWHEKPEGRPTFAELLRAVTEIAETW

[13] = target: Wee1-like protein kinase 2 (Homo sapiens) (UniProt P0C1S8); test: Inhibition of WEE2 at 1 uM
Chain of Wee1-like protein kinase 2 (Homo sapiens) (P0C1S8 whole entry, looked up): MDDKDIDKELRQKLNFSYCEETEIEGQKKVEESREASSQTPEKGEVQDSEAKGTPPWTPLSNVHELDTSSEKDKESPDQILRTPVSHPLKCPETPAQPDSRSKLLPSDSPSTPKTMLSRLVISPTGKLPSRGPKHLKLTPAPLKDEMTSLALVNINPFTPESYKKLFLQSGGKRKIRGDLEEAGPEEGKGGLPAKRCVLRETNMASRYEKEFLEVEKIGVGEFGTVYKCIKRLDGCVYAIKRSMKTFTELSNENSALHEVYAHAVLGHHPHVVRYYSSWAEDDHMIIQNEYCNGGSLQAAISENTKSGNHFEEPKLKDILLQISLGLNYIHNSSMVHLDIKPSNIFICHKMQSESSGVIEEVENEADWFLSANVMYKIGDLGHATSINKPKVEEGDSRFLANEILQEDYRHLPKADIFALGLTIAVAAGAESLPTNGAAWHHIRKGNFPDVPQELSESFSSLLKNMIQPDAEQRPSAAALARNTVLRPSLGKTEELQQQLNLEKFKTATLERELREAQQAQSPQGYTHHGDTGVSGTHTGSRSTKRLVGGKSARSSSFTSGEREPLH

[14] = target: Mitogen-activated protein kinase kinase kinase 20 (Homo sapiens) (UniProt Q9NYL2); test: Inhibition of ZAK at 1 uM
[15] = target: Bone morphogenetic protein receptor type-1A (Homo sapiens) (UniProt P36894); test: Inhibition of BMPR1A at 1 uM
Chain of Bone morphogenetic protein receptor type-1A (Homo sapiens) (P36894 whole entry): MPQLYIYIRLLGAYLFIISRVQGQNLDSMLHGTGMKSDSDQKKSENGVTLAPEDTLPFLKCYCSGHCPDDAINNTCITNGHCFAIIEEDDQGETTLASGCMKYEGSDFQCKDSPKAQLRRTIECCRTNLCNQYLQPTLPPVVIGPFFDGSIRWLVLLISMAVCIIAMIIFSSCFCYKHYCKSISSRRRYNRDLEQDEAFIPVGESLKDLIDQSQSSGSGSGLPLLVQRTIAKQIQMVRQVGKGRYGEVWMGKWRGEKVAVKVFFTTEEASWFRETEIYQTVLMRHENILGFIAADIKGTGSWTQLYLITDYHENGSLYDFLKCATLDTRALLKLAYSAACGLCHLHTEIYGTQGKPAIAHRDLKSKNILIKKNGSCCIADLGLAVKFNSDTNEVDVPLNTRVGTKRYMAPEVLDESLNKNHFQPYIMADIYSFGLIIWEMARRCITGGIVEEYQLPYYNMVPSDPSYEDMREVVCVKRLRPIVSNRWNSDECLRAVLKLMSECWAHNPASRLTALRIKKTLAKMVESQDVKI
How it was run: (§2)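 Ambit KINOMEscan screen at a single concentration across a 250–400 kinase panel, recorded as percent inhibition. Selectivity was expressed as S(90), the fraction of kinases inhibited >90%.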

[16] = target: Calcium/calmodulin-dependent protein kinase type II subunit alpha (Homo sapiens) (UniProt Q9UQM7); test: Inhibition of CAMK2A at 1 uM; how it was run: as §2
[17] = target: Calcium/calmodulin-dependent protein kinase kinase 2 (Homo sapiens) (UniProt Q96RR4); test: Inhibition of CAMKK2 at 1 uM; how it was run: as §2
[18] = target: T3, Serine/threonine-protein kinase Chk1 (Homo sapiens) (UniProt O14757); test: Inhibition of CHEK1 at 1 uM
T3 sequence (whole entry): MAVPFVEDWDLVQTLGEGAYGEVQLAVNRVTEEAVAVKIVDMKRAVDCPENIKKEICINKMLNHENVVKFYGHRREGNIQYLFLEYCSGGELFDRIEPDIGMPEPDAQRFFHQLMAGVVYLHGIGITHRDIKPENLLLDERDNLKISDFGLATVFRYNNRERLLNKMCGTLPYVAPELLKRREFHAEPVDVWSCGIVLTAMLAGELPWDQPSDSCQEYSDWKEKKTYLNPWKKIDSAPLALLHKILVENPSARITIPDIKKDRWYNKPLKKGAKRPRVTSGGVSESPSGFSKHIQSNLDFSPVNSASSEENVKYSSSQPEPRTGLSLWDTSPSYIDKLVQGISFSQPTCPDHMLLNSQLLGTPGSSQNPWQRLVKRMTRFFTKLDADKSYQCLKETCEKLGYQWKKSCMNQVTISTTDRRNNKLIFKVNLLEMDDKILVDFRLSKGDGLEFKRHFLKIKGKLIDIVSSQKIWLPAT

[19] = target: Casein kinase II subunit alpha (Homo sapiens) (UniProt P68400); test: Inhibition of CSNK2A1 at 1 uM
Chain of Casein kinase II subunit alpha (Homo sapiens) (P68400 whole entry, looked up): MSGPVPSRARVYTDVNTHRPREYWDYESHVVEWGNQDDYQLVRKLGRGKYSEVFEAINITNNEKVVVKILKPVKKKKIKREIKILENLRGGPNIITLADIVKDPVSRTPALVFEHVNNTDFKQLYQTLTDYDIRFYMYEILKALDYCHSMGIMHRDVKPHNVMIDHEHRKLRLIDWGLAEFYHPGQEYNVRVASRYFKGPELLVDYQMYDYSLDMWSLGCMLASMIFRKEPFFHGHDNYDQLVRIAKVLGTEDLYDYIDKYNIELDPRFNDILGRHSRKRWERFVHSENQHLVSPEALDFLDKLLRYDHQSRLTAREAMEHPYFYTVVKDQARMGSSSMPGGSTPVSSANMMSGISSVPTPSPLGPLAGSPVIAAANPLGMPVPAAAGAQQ
How it was run: (§3)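 Single-concentration screen using Ambit Bioscience KINOMEscan technology across a panel of 250–400 kinases. Per-kinase inhibition from this screen was summarized as S(90), the fraction of kinases inhibited by more than 90%.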

[20] = tested on: Epidermal growth factor receptor (Homo sapiens), P00533 [L861Q]; test: Inhibition of EGFR L861Q mutant at 1 uM; type: protein assay; how it was run: as §3
[21] = target: cAMP-dependent protein kinase catalytic subunit alpha (Homo sapiens) (UniProt P17612); test: Inhibition of PKAC-alpha at 1 uM

Compound: CN1CCN(c2ccc(-c3cnc4c(c3)N(Cc3cc(F)ccc3F)CCN4)cn2)CC1
- inhibition [1]: < 50%
- inhibition [2]: 94.7%
- inhibition [3]: < 50%
- inhibition [4]: < 50%
- inhibition [5]: < 50%
- inhibition [6]: < 50%
- inhibition [7]: < 50%
- inhibition [8]: < 50%
- inhibition [9]: < 50%
- inhibition [10]: < 50%
- inhibition [11]: 58%
- inhibition [12]: < 50%
- inhibition [13]: < 50%
- inhibition [14]: < 50%
- inhibition [15]: < 50%
- inhibition [16]: < 50%
- inhibition [17]: < 50%
- inhibition [18]: < 50%
- inhibition [19]: < 50%
- inhibition [20]: < 50%
- inhibition [21]: < 50%

Compound: O=C(c1ccc(-c2cnc3c(c2)N(Cc2cc(Cl)ccc2C(F)(F)F)CCN3)cc1)N1CCC(N2CCCC2)CC1
- inhibition [1]: < 50%
- inhibition [2]: 99.5%
- inhibition [3]: < 50%
- inhibition [4]: < 50%
- inhibition [5]: < 50%
- inhibition [6]: < 50%
- inhibition [7]: < 50%
- inhibition [8]: < 50%
- inhibition [9]: < 50%
- inhibition [11]: 73.6%
- inhibition [12]: < 50%
- inhibition [15]: < 50%
- inhibition [16]: < 50%
- inhibition [17]: < 50%
- inhibition [19]: < 50%
- inhibition [20]: < 50%
- inhibition [21]: < 50%

Compound: O=C(c1ccc(-c2cnc3c(c2)N(Cc2cc(Cl)ccc2C(F)(F)F)CCN3)cc1)N1CCCCC1
- inhibition [1]: < 50%
- inhibition [2]: 96.3%
- inhibition [3]: < 50%
- inhibition [4]: < 50%
- inhibition [5]: < 50%
- inhibition [6]: < 50%
- inhibition [7]: < 50%
- inhibition [8]: < 50%
- inhibition [9]: < 50%
- inhibition [11]: < 50%
- inhibition [12]: < 50%
- inhibition [15]: < 50%
- inhibition [16]: < 50%
- inhibition [17]: < 50%
- inhibition [19]: < 50%
- inhibition [20]: < 50%
- inhibition [21]: < 50%

Compound: CN1CCN(c2ccc(-c3cnc4c(c3)N(Cc3c(F)ccc(F)c3Cl)CCN4)cn2)CC1
- inhibition [1]: < 50%
- inhibition [2]: 77%
- inhibition [3]: < 50%
- inhibition [4]: < 50%
- inhibition [5]: < 50%
- inhibition [6]: < 50%
- inhibition [7]: < 50%
- inhibition [8]: < 50%
- inhibition [9]: < 50%
- inhibition [10]: < 50%
- inhibition [11]: 72%
- inhibition [12]: < 50%
- inhibition [13]: < 50%
- inhibition [14]: < 50%
- inhibition [15]: < 50%
- inhibition [16]: < 50%
- inhibition [17]: < 50%
- inhibition [18]: < 50%
- inhibition [19]: < 50%
- inhibition [20]: < 50%

Compound: COC1CCN(C(=O)c2ccc(-c3cnc4c(c3)N(Cc3cc(Cl)ccc3C(F)(F)F)CCN4)cc2)CC1
- inhibition [1]: < 50%
- inhibition [3]: < 50%
- inhibition [4]: < 50%
- inhibition [5]: < 50%
- inhibition [6]: < 50%
- inhibition [7]: < 50%
- inhibition [8]: < 50%
- inhibition [9]: < 50%
- inhibition [11]: < 50%
- inhibition [12]: < 50%
- inhibition [15]: < 50%
- inhibition [16]: < 50%
- inhibition [17]: < 50%
- inhibition [19]: < 50%
- inhibition [20]: < 50%
- inhibition [21]: < 50%

Compound: O=C(O)c1ccc(-c2cnc3c(c2)N(Cc2cc(Cl)ccc2C(F)(F)F)CCN3)cc1
- inhibition [1]: < 50%
- inhibition [2]: 95.1%
- inhibition [3]: < 50%
- inhibition [4]: < 50%
- inhibition [5]: < 50%
- inhibition [6]: < 50%
- inhibition [7]: < 50%
- inhibition [8]: < 50%
- inhibition [9]: < 50%
- inhibition [11]: 65%
- inhibition [12]: < 50%
- inhibition [15]: < 50%
- inhibition [16]: < 50%
- inhibition [17]: < 50%
- inhibition [19]: < 50%
- inhibition [20]: < 50%
- inhibition [21]: < 50%

Compound: CC(=O)N1CCN(c2cc(-c3cnc4c(c3)N(Cc3cc(Cl)ccc3C(F)(F)F)CCN4)ccn2)CC1
- inhibition [1]: < 50%
- inhibition [2]: 96%
- inhibition [3]: < 50%
- inhibition [4]: < 50%
- inhibition [5]: < 50%
- inhibition [6]: < 50%
- inhibition [7]: < 50%
- inhibition [8]: < 50%
- inhibition [9]: < 50%
- inhibition [10]: < 50%
- inhibition [11]: 76%
- inhibition [12]: < 50%
- inhibition [13]: < 50%
- inhibition [14]: < 50%
- inhibition [15]: < 50%
- inhibition [16]: < 50%
- inhibition [17]: < 50%
- inhibition [18]: < 50%
- inhibition [19]: < 50%
- inhibition [20]: < 50%
- inhibition [21]: < 50%

Compound: FC(F)(F)c1ccc(Cl)cc1CN1CCNc2ncc(-c3ccnc(N4CCNCC4)c3)cc21
- inhibition [1]: < 50%
- inhibition [2]: 97%
- inhibition [3]: < 50%
- inhibition [4]: < 50%
- inhibition [5]: < 50%
- inhibition [6]: < 50%
- inhibition [7]: < 50%
- inhibition [8]: < 50%
- inhibition [9]: < 50%
- inhibition [10]: < 50%
- inhibition [11]: 79%
- inhibition [12]: < 50%
- inhibition [13]: < 50%
- inhibition [14]: < 50%
- inhibition [15]: < 50%
- inhibition [16]: < 50%
- inhibition [17]: < 50%
- inhibition [18]: < 50%
- inhibition [19]: < 50%
- inhibition [20]: < 50%
- inhibition [21]: < 50%

Compound: CN1CCN(c2ccc(-c3cnc4c(c3)N(Cc3cc(Cl)ccc3C(F)(F)F)CCN4)cn2)CC1
- inhibition [1]: < 50%
- inhibition [2]: 94%
- inhibition [3]: < 50%
- inhibition [4]: < 50%
- inhibition [5]: < 50%
- inhibition [6]: < 50%
- inhibition [7]: < 50%
- inhibition [8]: < 50%
- inhibition [9]: < 50%
- inhibition [10]: < 50%
- inhibition [11]: < 50%
- inhibition [12]: < 50%
- inhibition [13]: < 50%
- inhibition [14]: < 50%
- inhibition [15]: < 50%
- inhibition [16]: < 50%
- inhibition [17]: < 50%
- inhibition [18]: < 50%
- inhibition [19]: < 50%
- inhibition [20]: < 50%
